Published values collected from several papers.
pEC50, pIC50: −log10 of the molar value.
Read-out: cell growth or viability

`CNC(=O)COc1cc2cc(Nc3nc(N4CCC(C(=O)NCCCCCCCNC(=O)C[C@@H]5N=C(c6ccc(Cl)cc6)c6c(sc(C)c6C)-n6c(C)nnc65)CC4)ncc3Cl)cc(OC)c2n(C)c1=O` has a pEC50 of ~6.33 (human Fibroblast; 72 h).
The inhibition of `Cc1cn(CC(c2cn(C)c3ccccc23)c2cn(C)c3ccccc23)nn1` is reported as 17.1% (human Fibroblast; MTS; 20 µM; 24 h).
`Cc1cc2c(cc1N1C(=O)c3cccc4c(CCCO)ccc(c34)C1=O)n(C)c(=O)n2C` (racemic) gave a GI50 of 3.21 µM (769-P; resazurin).
For `C[C@H](Nc1ccnc(Nc2cccc(-c3cccnc3)c2)n1)C(=O)O`, the pEC50 was < 5.10 (MV4-11; ATP luminescence; 72 h).
With `CC(C)=CCC[C@](C)(O)[C@H]1CC[C@]2(C)[C@@H]1[C@H](O)C[C@@H]1[C@@]3(C)CC[C@H](O[C@@H]4O[C@H](CO)[C@@H](O)[C@H](O)[C@H]4O[C@@H]4O[C@H](CO)[C@@H](O)[C@H](O)[C@H]4O)C(C)(C)[C@@H]3CC[C@]12C` the IC20 was > 100 µM (BEAS-2B; MTT; 72 h).
The GI50 of `COc1ccc(-c2ccc(-c3ccc(C(=N)N)nc3)s2)cc1` is reported as 1.88 µM (LOX IMVI; SRB).
For `COC(C)(C)CCC[C@](C)(O)[C@H]1CC[C@]2(C)[C@@H]1[C@H](O)C[C@@H]1[C@@]3(C)CC[C@H](O)C(C)(C)[C@@H]3CC[C@]12C`, the IC20 was 4.46 µM (BEAS-2B; MTT; 72 h).
With `COC(=O)c1c(C)ncn1CC(c1c[nH]c2ccccc12)c1c[nH]c2ccccc12` the inhibition was 12% (human Fibroblast; MTS; 20 µM; 24 h).
For `COC(=O)c1cccc(-c2cccc(Nc3nccc(NC(C)C)n3)c2)c1`, the pEC50 was 5.31 (MV4-11; ATP luminescence; 72 h).
With `CC(C)c1ccccc1S(=O)(=O)c1cc(N)c2ncccc2c1[N+](=O)[O-]` the pIC50 was < 4.70 (HN-6; 72 h).
The pEC50 of `CC[C@H](C)Nc1ccnc(Nc2cccc(-c3cccnc3)c2)n1` is reported as 7.19 (MV4-11; ATP luminescence; 72 h).
With `CCCCCCCCCCCCCCCCOP(=O)([O-])OCC[N+](C)(C)C` the inhibition was 46.2% (human Fibroblast; MTS; 20 µM; 24 h).
`Fc1ccc(Nc2nccc(NC3CCCCC3)n2)cc1` gave a pEC50 of < 5.52 (MV4-11; ATP luminescence; 72 h).
`COc1ccc(-c2ccc(-c3ccc(C(=N)N)nc3)s2)cc1Cl` has a GI50 of 1.87 µM (LOX IMVI; SRB).
`CC(C)Nc1ccnc(Nc2cccc(-c3ccccc3)c2)n1` gave a pEC50 of 5.40 (MV4-11; ATP luminescence; 72 h).
`CC(C)(CO)Cn1nc(-c2ccc3nc(OC4CC4)ccc3c2)c2c(N)ncnc21` gave a GI50 of > 10 µM (CRL8155).
The pEC50 of `CCCNc1ccnc(Nc2cccc(-c3cccnc3)c2)n1` is reported as 6.86 (MV4-11; ATP luminescence; 72 h).
For `CC1(C)C(=O)NC2=C1C(=O)C(=O)c1ccccc12`, the pIC50 was < 4.70 (HN-6; 72 h).
